4 molecules from ChEMBL document CHEMBL1139275, “Design, synthesis, and biological evaluation of biotin-labeled (-)-ternatin, a potent fat-accumulation inhibitor against 3T3-L1 adipocytes” (Bioorg Med Chem Lett, 2009) can be followed below.

Series [1] relates to 3T3-L1. The series can be described thus: Inhibition of fat accumulation in mouse 3T3L1 cells after 7 days. The class given is functional, cell-based. The following applies: 3T3-L1, 168 h. Put shortly: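 3T3-L1 cells were exposed to each sample during differentiation, while untreated controls became fully mature adipocytes. Fat accumulation was expressed relative to the controls, and IC50 was taken as the concentration giving 50% inhibition. Values are means of quadruplicate determinations.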

The subject of series [2] is 3T3-L1. The series can be described thus: Cytotoxicity against mouse 3T3L1 cells. The format is cell-based.
Series [3] can be described thus: Cytotoxicity against mouse 3T3L1 cells at 5.2 uM. The class given is cell-based. The following applies: 3T3-L1 cells, read-out: INH.

Turning to `C#CC[C@@H]1C(=O)N[C@H]([C@H](O)C(C)C)C(=O)N[C@H]([C@@H](C)CC)C(=O)N(C)[C@@H](C)C(=O)N(C)[C@@H](CC(C)C)C(=O)N[C@@H](CC(C)C)C(=O)N(C)[C@@H](C)C(=O)N1C`, the IC50 in series [1] was 0.019 µM; in series [2], over 5.2 µM. For the same molecule, the cytotoxicity at 5.2 µM in series [3] came out at 54%.
Regarding `CC[C@H](C)[C@H]1NC(=O)[C@@H]([C@@H](C)O)NC(=O)[C@@H](C)N(C)C(=O)[C@H](C)N(C)C(=O)[C@H](CC(C)C)NC(=O)[C@H](CC(C)C)N(C)C(=O)[C@H](C)N(C)C1=O`, half-maximal inhibition in series [1] (IC50) was put at 3.1 µM.
Take `CC[C@H](C)[C@H]1NC(=O)[C@@H](CO)NC(=O)[C@@H](C)N(C)C(=O)[C@H](C)N(C)C(=O)[C@H](CC(C)C)NC(=O)[C@H](CC(C)C)N(C)C(=O)[C@H](C)N(C)C1=O`: the IC50 in series [1] came to 12 µM.
Take `CC[C@H](C)[C@H]1NC(=O)[C@@H]([C@H](O)C(C)C)NC(=O)[C@@H](Cc2cn(CCOCCOCCNC(=O)CCCC[C@@H]3SC[C@@H]4NC(=O)N[C@@H]43)nn2)N(C)C(=O)[C@H](C)N(C)C(=O)[C@H](CC(C)C)NC(=O)[C@H](CC(C)C)N(C)C(=O)[C@H](C)N(C)C1=O`: the IC50 in series [1] is 46 µM; in series [2], over 86 µM.

As a reminder, the IC50 is the concentration that gives 50% inhibition. Read a low IC50 as inhibition by little substance.
